From ChEMBL document CHEMBL1770105, “Discovery and evaluation of pyrazolo[1,5-a]pyrimidines as neuropeptide Y1 receptor antagonists” (Bioorg Med Chem Lett, 2011)
Activity calls are given as the source filed them. The calls are words filed in the database; no cut-off is given here.

Assays:
[1] = biological target: T1, Neuropeptide Y receptor type 1 (Homo sapiens, UniProt P25929); test: Displacement of [125I]-PYY from human recombinant NPY Y1 receptor overexpressed in membrane of Sf9 cells
T1 sequence (P25929 whole entry): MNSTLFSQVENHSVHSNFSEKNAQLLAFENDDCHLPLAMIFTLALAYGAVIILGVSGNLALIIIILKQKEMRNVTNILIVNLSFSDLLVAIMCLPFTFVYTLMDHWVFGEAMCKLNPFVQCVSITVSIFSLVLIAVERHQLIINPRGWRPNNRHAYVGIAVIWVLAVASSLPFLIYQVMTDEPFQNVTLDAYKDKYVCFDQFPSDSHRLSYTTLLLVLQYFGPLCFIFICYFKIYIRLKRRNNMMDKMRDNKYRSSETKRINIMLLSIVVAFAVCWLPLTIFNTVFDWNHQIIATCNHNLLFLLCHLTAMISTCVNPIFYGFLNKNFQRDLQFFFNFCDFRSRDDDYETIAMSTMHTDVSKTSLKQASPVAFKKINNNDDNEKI
Procedure, shortened: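 Human Y1 receptor: 125I-PYY displacement on Sf9 membranes overexpressing recombinant hY1R. Ki values are single determinations run in triplicate.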

[2] = Ratio of fraction unbound drug level in brain to plasma in Mdr1a/1b knockout mouse to FVB mouse at 5 mg.kg, sc after 0.5 hrs; type: ADME, organism-based
Procedure, shortened: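 Brain and plasma levels measured in Mdr1a/1b knockout and wild-type FVB mice 0.5 h after a 5 mg/kg sc dose. Brain/plasma ratios calculated from unbound fractions, measured by equilibrium dialysis of brain homogenate and plasma. Result expressed as knockout B/P over FVB B/P.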

[3] = biological target: T1, Neuropeptide Y receptor type 1; test: Antagonist activity at NPY Y1 receptor in human SK-N-MC cells assessed as inhibition of NPY-induced calcium mobilization by FLIPR assay; type: functional, cell-based
Procedure, shortened: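 SK-N-MC neuroblastoma cells plated at 25,000/well 4 days ahead, loaded with Fluo-3 for 1 h in 5% CO2, washed and resuspended in assay buffer (5 mM KCl, 115 mM NaCl, 0.96 mM NaH2PO4, 1 mM MgSO4, 2 mM CaCl2, 5 mM D-glucose) containing test compound.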

[4] = Plasma clearance in Sprague-Dawley rat at 1 mg/kg, iv and 3 mg/kg, po; type: ADME, organism-based
Procedure, shortened: (§1)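 Overnight-fasted, jugular-vein-cannulated SD rats (water ad libitum) dosed by oral gavage (3 mg/kg in 0.5% methyl cellulose, 2 mL/kg, n = 2) or iv via the jugular vein (1.0 mg/kg in 50% PEG, 1 mL/kg, n = 2).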

[5] = Fraction unbound in Sprague-Dawley rat plasma at 1 mg/kg, iv and 3 mg/kg, po; type: ADME, organism-based
[6] = tested on: Rattus norvegicus; test: Unbound plasma clearance in Sprague-Dawley rat 1 mg/kg, iv and 3 mg/kg, po; type: ADME, organism-based; conditions: in vivo
[7] = tested on: Rattus norvegicus; test: Antihypertensive activity in Sprague-Dawley rat assessed as inhibition of NPY-induced increase in arterial pressure at 3 mg/kg, iv; type: functional; conditions: Artery
Procedure, shortened: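 Overnight-fasted SD rats anesthetized with inactin (100 mg/kg ip), tracheal and femoral arterial/venous cannulae, on a heated pad. Arterial pressure and heart rate recorded every 5 s. NPY given as iv bolus every 15 min. After the third NPY bolus, compound given iv at 3 mg/kg in saline (1 mL/kg), followed by three further NPY injections.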

[8] = Half life in Sprague-Dawley rat at 1 mg/kg, iv and 3 mg/kg, po; type: ADME, organism-based; conditions: in vivo; procedure, shortened: as §1
[9] = Oral bioavailability in Sprague-Dawley rat at 3 mg/kg; type: ADME, organism-based; conditions: in vivo; procedure, shortened: as §1
[10] = Ratio of fraction unbound drug level in brain to plasma in Sprague-Dawley rat; type: ADME, cell-free
Procedure, shortened: (§2)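 Brain-to-plasma ratios calculated from unbound fractions. Unbound fraction in brain homogenate and whole plasma of rats or mice measured by equilibrium dialysis.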

[11] = Ratio of fraction unbound drug level in brain to plasma in FVB mouse; type: ADME, cell-free; procedure, shortened: as §2
[12] = tested on: Rattus norvegicus; test: Antiobesity activity in Sprague-Dawley rat assessed as reduction of NPY-induced food intake at 120 ug, icv after 4 hrs; type: functional, organism-based
Procedure, shortened: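 SD rats with icv cannulae, fed powdered chow ad libitum. Between 10 and 11 am in the light cycle, compound or propylene glycol vehicle co-infused icv with NPY in sterile water over 1 min. Food intake measured over the next 4 h. Crossover design, two treatments 2 days apart.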

[13] = tested on: Rattus norvegicus; test: Antiobesity activity in overnight fasted Sprague-Dawley rat assessed as decrease in food intake at 40 mg/kg, po followed by food re-feeding after 2 hrs post compound dose measured upto 2 hrs post re-feeding relative to control; type: functional; design: scale not given: the % may be the effect or the level left
Procedure, shortened: (§3)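 SD rats housed singly with powdered chow and water, fasted overnight, then dosed po at 40 mg/kg or vehicle (0.5% methyl cellulose in water). Pre-weighed food returned 2 or 4 h post-dose. Intake recorded 2 and 4 h after food was restored, relative to vehicle controls.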

[14] = tested on: Rattus norvegicus; test: Antiobesity activity in overnight fasted Sprague-Dawley rat assessed as decrease in food intake at 40 mg/kg, po followed by food re-feeding after 4 hrs post compound dose measured up to 2 to 4 hrs post re-feeding; type: functional, organism-based; design: dose 40 mg/kg; procedure, shortened: as §3
[15] = tested on: Rattus norvegicus; test: Neurotoxicity in Sprague-Dawley rat assessed as change in locomotor activity at 40 mg/kg, po; type: toxicity, organism-based; design: dose 40 mg/kg, route oral; conditions: in vivo
[16] = tested on: Rattus norvegicus; test: Antiobesity activity in Wistar rat assessed as decrease in nocturnal food intake at 40 mg/kg, po measured every 10 mins for 18 hrs post-dose; type: functional, organism-based; design: dose 40 mg/kg
Procedure, shortened: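 Wistar rats acclimated to a continuous food-intake monitoring system. Dosed po at 40 mg/kg or vehicle 30 min before the dark cycle. Intake logged every 10 min for 18 h post-dose. Compared with time-matched vehicle by two-tailed unpaired t-test.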

[17] = tested on: Rattus norvegicus; test: Neurotoxicity in Wistar rat assessed as change in locomotor activity at 40 mg/kg, po; type: toxicity, organism-based; design: dose 40 mg/kg, route oral; conditions: in vivo
[18] = tested on: Plasma; test: Unbound plasma concentration in Sprague-Dawley rat at 40 mg/kg, po after 2 hrs; type: ADME, organism-based; design: dose 40 mg/kg, route oral; conditions: in vivo
[19] = biological target: T2, Neuropeptide Y receptor type 2 (Homo sapiens, UniProt P49146); test: Binding affinity to human NPY Y2 receptor
T2 sequence (P49146 whole entry): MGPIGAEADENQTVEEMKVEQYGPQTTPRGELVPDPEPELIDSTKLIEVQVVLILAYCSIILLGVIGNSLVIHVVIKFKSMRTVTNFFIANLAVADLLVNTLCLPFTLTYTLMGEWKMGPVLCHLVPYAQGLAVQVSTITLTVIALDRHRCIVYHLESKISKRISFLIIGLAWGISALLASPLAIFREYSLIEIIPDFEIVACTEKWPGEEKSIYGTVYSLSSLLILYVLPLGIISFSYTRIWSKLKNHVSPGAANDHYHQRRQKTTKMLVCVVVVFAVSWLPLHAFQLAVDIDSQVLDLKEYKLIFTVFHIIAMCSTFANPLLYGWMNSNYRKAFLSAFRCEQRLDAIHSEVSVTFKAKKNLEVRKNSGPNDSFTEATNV

[20] = biological target: T3, Neuropeptide Y receptor type 5 (Homo sapiens, UniProt Q15761); test: Binding affinity to human NPY Y5 receptor
T3 sequence (Q15761 whole entry): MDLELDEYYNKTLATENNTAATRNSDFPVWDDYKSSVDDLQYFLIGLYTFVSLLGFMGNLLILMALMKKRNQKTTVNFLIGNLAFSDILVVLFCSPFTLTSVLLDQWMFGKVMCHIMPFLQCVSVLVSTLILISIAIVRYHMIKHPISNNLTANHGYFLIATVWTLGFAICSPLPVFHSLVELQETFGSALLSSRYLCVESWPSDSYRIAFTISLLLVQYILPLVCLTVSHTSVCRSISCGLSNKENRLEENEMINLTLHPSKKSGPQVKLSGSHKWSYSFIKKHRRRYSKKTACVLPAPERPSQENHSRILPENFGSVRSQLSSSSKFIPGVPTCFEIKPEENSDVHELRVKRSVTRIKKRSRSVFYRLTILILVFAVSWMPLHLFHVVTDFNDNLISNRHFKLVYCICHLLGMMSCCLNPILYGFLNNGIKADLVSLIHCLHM

[21] = biological target: T4, Corticotropin-releasing factor receptor 1 (Homo sapiens) (UniProt P34998); test: Binding affinity to CRHR at 10 uM
T4 sequence (whole entry): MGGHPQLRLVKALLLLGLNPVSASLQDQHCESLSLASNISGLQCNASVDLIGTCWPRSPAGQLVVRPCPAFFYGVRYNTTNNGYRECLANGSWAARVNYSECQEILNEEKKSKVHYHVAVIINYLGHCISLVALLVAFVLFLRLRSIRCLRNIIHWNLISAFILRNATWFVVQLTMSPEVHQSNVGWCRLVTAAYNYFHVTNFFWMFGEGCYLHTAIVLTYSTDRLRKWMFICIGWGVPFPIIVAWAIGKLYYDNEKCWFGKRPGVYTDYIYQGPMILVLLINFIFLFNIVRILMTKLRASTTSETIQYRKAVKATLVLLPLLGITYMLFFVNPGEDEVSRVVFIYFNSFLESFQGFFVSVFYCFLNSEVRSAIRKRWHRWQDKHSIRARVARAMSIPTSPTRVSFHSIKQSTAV

[22] = tested on: Rattus norvegicus; test: Antiobesity activity in overnight fasted Sprague-Dawley rat assessed as decrease in food intake at 40 mg/kg, po followed by food re-feeding after 2 hrs post compound dose measured up to 4 hrs post re-feeding relative to control; type: functional; design: scale not given: the % may be the effect or the level left; procedure, shortened: as §3
[23] = Drug level in Sprague-Dawley rat cerebral spinal fluid at 40 mg/kg, po after 2 hrs; type: ADME, organism-based; design: dose 40 mg/kg, route oral; conditions: cerebrospinal fluid, read-out: Drug uptake
Procedure, shortened: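 Rats dosed 40 mg/kg po were anesthetized with metofane at 2 h post-dose (n = 2). CSF drawn from the cisterna magna with a 26-gauge needle.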

[24] = Drug level in Sprague-Dawley rat brain interstitial fluid at 40 mg/kg, po after 2 hrs; type: ADME, organism-based; design: dose 40 mg/kg, route oral; conditions: read-out: Drug uptake
Procedure, shortened: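 Rats dosed 40 mg/kg po. Interstitial fluid collected at 2 h from the paraventricular nucleus with microdialysis probes.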

[25] = biological target: T5, Neuropeptide Y receptor type 1 (Rattus norvegicus, UniProt P21555); test: Displacement of [125I]PYY from rat recombinant NPY Y1 receptor overexpressed in membrane of Sf9 cells
T5 sequence (P21555 whole entry): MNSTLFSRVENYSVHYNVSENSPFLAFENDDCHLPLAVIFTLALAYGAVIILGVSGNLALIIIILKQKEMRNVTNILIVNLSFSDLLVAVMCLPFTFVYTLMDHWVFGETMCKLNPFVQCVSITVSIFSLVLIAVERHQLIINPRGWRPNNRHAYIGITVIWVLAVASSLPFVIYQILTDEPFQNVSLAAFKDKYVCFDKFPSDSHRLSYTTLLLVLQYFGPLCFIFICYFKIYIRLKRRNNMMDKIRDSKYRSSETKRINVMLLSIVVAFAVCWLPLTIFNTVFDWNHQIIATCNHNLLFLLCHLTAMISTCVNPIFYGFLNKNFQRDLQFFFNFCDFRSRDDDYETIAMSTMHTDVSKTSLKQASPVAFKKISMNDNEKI

[26] = Selectivity ratio of NPY Y1 receptor over CRHR
[27] = biological target: T6, Corticotropin-releasing factor receptor 1 (Homo sapiens, UniProt P34998); test: Binding affinity to CRHR
T6 sequence (P34998 whole entry): T4 sequence (whole entry)

COc1cc(Cl)c(-c2c(C)nn3c(NCCNCC(F)F)cc(C)nc23)c(Cl)c1
Ki [1]: 383 nM | Knockout-to-FVB ratio of unbound brain/plasma ratio [2]: 2

COc1cc(Cl)c(-c2c(C)nn3c(NCCNC4CCOCC4)cc(C)nc23)c(Cl)c1
Ki [1]: 1 nM | IC50 [3]: 7 nM | clearance [4]: 45 mL/min/kg | fraction unbound [5]: 0.059 | CL [6]: 763 mL/min/kg | inhibition in vivo at 3 mg/kg [7]: 92% | half-life [8]: 1.2 h | bioavailability [9]: 13% | BPR [10]: 0.13 | BPR [11]: 0.1 | Knockout-to-FVB ratio of unbound brain/plasma ratio [2]: 9 | Activity [12]: Active | Activity [13]: 12% | Activity [14]: inactive | Activity [15]: Non-toxic | Activity [16]: Active | Activity [17]: Non-toxic | Cp [18]: 95 nM | IC50 [19]: > 10000 nM | IC50 [20]: > 10000 nM | inhibition [21]: < 50% | Activity [22]: 12% | concentration at 2 h [23]: 26 nM | concentration at 2 h [24]: 17 nM | Ki [25]: 3.5 nM

Cc1cc(NCCNC2CCCC2)n2nc(C)c(-c3c(Cl)cccc3Cl)c2n1
Ki [1]: 38 nM

CCCOc1cc(Cl)c(-c2c(C)nn3c(NCCNC4CCOCC4)cc(C)nc23)c(Cl)c1
Ki [1]: 8 nM | IC50 [3]: 207 nM | clearance [4]: 25 mL/min/kg | fraction unbound [5]: 0.011 | CL [6]: 2273 mL/min/kg | inhibition in vivo at 3 mg/kg [7]: 0%

CCN(CCN)c1nc(C)nc2c1c1ccccc1n2-c1c(C)cc(C)cc1C
Ratio [26]: 29 | Ki [27]: 4470 nM

COc1cc(Cl)c(-c2c(C)nn3c(NCCNC4CCCCC4F)cc(C)nc23)c(Cl)c1 (mixture of isomers)
Ki [1]: 5 nM | Knockout-to-FVB ratio of unbound brain/plasma ratio [2]: 8

COc1cc(Cl)c(-c2c(C)nn3c(NCCNCCF)cc(C)nc23)c(Cl)c1
Ki [1]: 22 nM | Knockout-to-FVB ratio of unbound brain/plasma ratio [2]: 4
